Data set [1] addresses Protease (Human immunodeficiency virus 1) (UniProt Q9YQ12). Description: Inhibition of HIV1 protease dimerization expressed in Escherichia coli Rosetta(DE3) using DABCYL-gamma-abu-Ser-Gln-Asn-Tyr-Pro-Ile-Val-Gln-EDANS as substrate at 28 uM by fluorimetric assay.
The target is the same in data set [2]. Description: Inhibition of HIV1 protease dimerization expressed in Escherichia coli Rosetta(DE3) at 5 uM by 1-Anilino-8-naphthalene sulfonate-based fluorescent probe binding assay. The essentials:
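Recombinant PR (350 nM) in 100 mM sodium acetate, 1 M NaCl, 1 mM EDTA, pH 4.7, incubated at 25 °C with or without 5 μM inhibitor. ANS was then added at final 10–60 μM, with final DMSO 0.2% (v/v). Excitation 370 nm, emission 470 nm. Fluorescence was corrected for ANS plus inhibitor without enzyme, and each measurement was averaged over five reads.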

The next data set addresses T1, Renin (Homo sapiens) (UniProt P00797).
T1 sequence (whole entry): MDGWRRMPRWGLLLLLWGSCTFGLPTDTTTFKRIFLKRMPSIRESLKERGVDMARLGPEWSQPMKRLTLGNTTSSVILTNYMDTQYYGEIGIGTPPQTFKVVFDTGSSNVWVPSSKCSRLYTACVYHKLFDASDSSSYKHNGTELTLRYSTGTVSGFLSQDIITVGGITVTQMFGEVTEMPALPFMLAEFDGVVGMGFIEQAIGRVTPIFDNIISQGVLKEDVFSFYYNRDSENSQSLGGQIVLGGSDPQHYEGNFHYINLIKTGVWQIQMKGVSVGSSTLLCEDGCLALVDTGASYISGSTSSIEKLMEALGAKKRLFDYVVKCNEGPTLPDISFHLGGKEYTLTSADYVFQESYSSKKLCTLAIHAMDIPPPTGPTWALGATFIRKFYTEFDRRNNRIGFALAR
Description: Inhibition of recombinant renin using Arg-Glu(EDANS)-Ile-His-Pro-Phe-His-Leu-Val-Ile-His-Thr-Lys-(DABCYL)-Arg as substrate at 10 uM by fluorimetric analysis. The essentials: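 Renin activity read fluorometrically with the EDANS/DABCYL substrate (Km 3.3 μM) at 5 μM in 50 mM Tris–HCl, 100 mM NaCl, 1 mM EDTA, pH 8.0. Excitation 340 nm, emission 500 nm. Compounds were tested at 10 μM.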

The nature of data set [3]: Half life of the compound in RPMI medium in presence of 20% fetal calf serum. The class given is physicochemical. The following applies: cattle, RPMI medium with 20% fetal calf serum. The essentials: (§1)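 Inhibitor incubated at 37 °C in RPMI culture medium with 20% fetal calf serum for up to 2 days. Incubations stopped with ethanol, cooled to 4 °C and centrifuged, and the supernatant analysed by HPLC. Half-life came from least-squares linear regression of a semilog plot of remaining inhibitor versus incubation time.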

A short description of data set [4]: Inhibition of HIV1 protease ANAM-11 mutant dimerization expressed in Escherichia coli Rosetta(DE3) using DABCYL-gamma-abu-Ser-Gln-Asn-Tyr-Pro-Ile-Val-Gln-EDANS as substrate by Zhang-Poorman kinetic analysis. Also noted: species or system Human immunodeficiency virus 1. The essentials:
(§2)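 Recombinant protease produced in E. coli Rosetta (DE3)pLysS from a pET-9 vector. Fluorimetric assay (ex 340, em 490 nm) run in 100 mM sodium acetate, 1 mM EDTA, 1 M NaCl, pH 4.7, at 30 °C with 3% (v/v) final DMSO. Substrate held at 5.2 μM, at least six enzyme concentrations (5.33−18.6 nM), inhibitor 0.5−28 μM. Kid derived from Zhang−Poorman analysis. At least triplicate.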

Data set [5] can be described thus: Inhibition of HIV1 protease MDR-HM mutant dimerization expressed in Escherichia coli Rosetta(DE3) using DABCYL-gamma-abu-Ser-Gln-Asn-Tyr-Pro-Ile-Val-Gln-EDANS as substrate by Zhang-Poorman kinetic analysis. Also noted: species or system Human immunodeficiency virus 1. The essentials:
as §2

A further data set is filed under the species Sus scrofa. Put plainly: Inhibition of […] using Abz-Thr-Ile-Nle-(p-NO2-Phe)-Gln-Arg-NH2 as substrate at 10 uM by fluorimetric analysis. The essentials:
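Pepsin from porcine gastric mucosa assayed fluorometrically in 10 mM NaHCOO, pH 3.5, with 20 μM Abz-Thr-Ile-Nle-(p-NO₂-Phe)-Gln-Arg-NH₂ substrate (Km 13.3 μM). Excitation 337 nm, emission 410 nm. Compounds were tested at 10 μM.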

A further data set deals with Protease (Human immunodeficiency virus 1, UniProt Q9YQ12). Description: Inhibition of HIV1 protease dimerization expressed in Escherichia coli Rosetta(DE3) using DABCYL-gamma-abu-Ser-Gln-Asn-Tyr-Pro-Ile-Val-Gln-EDANS as substrate by Zhang-Poorman kinetic analysis. The essentials:
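Recombinant PR expressed in E. coli Rosetta (DE3)pLysS from a pET-9 vector. Fluorogenic substrate at 5.2 μM (ex 340, em 490 nm) in 100 mM sodium acetate, 1 mM EDTA, 1 M NaCl, pH 4.7, 30 °C, final DMSO 3% (v/v). At least six enzyme concentrations (5.33–18.6 nM) and inhibitor 0.5–28 μM. Kid from Zhang–Poorman analysis, at least triplicate.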

Data set [6] in a line: Chemical stability in RPMI medium up to 48 hrs in presence of 20% fetal calf serum. The class given is physicochemical. The settings on record: cattle. The essentials:
as §1

Data set [7] can be described thus: Solubility of the compound. The data set is classed as physicochemical.

Values after ≈ are worked out from the molar mass of the structure shown. Active and inactive are the calls of the source. No cut-off for these calls is given here.

Protease, sequence (Q9YQ12 whole entry): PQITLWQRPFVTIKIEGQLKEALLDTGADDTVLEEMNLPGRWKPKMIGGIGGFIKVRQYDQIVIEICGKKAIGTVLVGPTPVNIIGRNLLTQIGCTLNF
Protease (Human immunodeficiency virus 1), sequence (Q9YQ12 as listed by the source): as the sequence (Q9YQ12 whole entry) above

Regarding `CC(=O)NNC(=O)NNC(=O)CCNC(=O)CCCOc1ccc2ccc(OCCCC(=O)NCCC(=O)NNC(=O)NNC(C)=O)cc2c1`, in data set [1], the inhibition – broadly, how much of the control response was suppressed – came out at 0%.

In turn, `CC(C)[C@H](NC(=O)CCCOc1ccc2ccc(OCCCC(=O)O)cc2c1)C(=O)NNC(=O)[C@@H](NC(=O)OC(C)(C)C)C(C)C` returned an inhibition in data set [1] of 0%.

For the molecule `COC(=O)CCNC(=O)NNC(=O)NNC(=O)CCCOc1ccc2ccc(OCCCC(=O)NNC(=O)NNC(=O)NCCC(=O)OC)cc2c1`, in [1], the inhibition is 0%.

On to `CC(=O)N[C@H](C(=O)N[C@H](C(=O)N[C@@H](CC(C)C)[C@@H](O)CC(=O)N[C@@H](C)C(=O)N[C@@H](CC(C)C)[C@@H](O)CC(=O)O)C(C)C)C(C)C`, for which, in data set [2], the inhibition entry is “inactive”.

Take `CC(=O)NNC(=O)NNC(=O)[C@@H](NC(=O)CCCOc1ccc2ccc(OCCCC(=O)N[C@H](C(=O)NNC(=O)NNC(C)=O)C(C)C)cc2c1)C(C)C`: in data set [1], the inhibition was determined as 21%.

For the molecule `CC(C)CN(C[C@@H](O)[C@H](Cc1ccccc1)NC(=O)O[C@H]1CCOC1)S(=O)(=O)c1ccc(N)cc1`, the inhibition entry in data set [2] was “inactive”.

In turn, `CC(=O)NNC(=O)NNC(=O)[C@H](CCCCNC(=O)CCCOc1ccc2ccc(OCCCC(=O)NCCCC[C@H](NC(=O)OC(C)(C)C)C(=O)NNC(=O)NNC(C)=O)cc2c1)NC(=O)OC(C)(C)C` came in with an inhibition in data set [1] of 0%.

On to `COC(=O)[C@@H](NC(=O)[C@H](CC(C)C)NC(=O)[C@@H](NC(=O)CCCOc1ccc2ccc(OCCCC(=O)NNC(=O)NNC(=O)N[C@H](C(N)=O)C(C)C)cc2c1)C(C)C)C(C)C`, for which the inhibition result on Renin (Homo sapiens) and in the data set listed under Sus scrofa was “inactive” in each case. In data set [3], the half-life (as a rule, how long it takes for the measured level to halve) is 24 h. The inhibition entry in [2] is “Active”. Also, the Ki (as a rule, the dissociation constant of the complex between target and ligand, obtained from inhibition or displacement) in data set [4] turned out to be 170 nM; in data set [5], 270 nM; at Protease, 150 nM.

With `CC(C)[C@H](NC(=O)CCCOc1ccc2ccc(OCCCC(=O)N[C@H](C(=O)NNC(=O)[C@@H](NC(=O)OC(C)(C)C)C(C)C)C(C)C)cc2c1)C(=O)NNC(=O)[C@@H](NC(=O)OC(C)(C)C)C(C)C`, the inhibition entry on Renin (Homo sapiens) and in the data set listed under Sus scrofa was “inactive” in each case. Also, the inhibition result in data set [2] is “Active”. Also, the Ki was determined as 80 nM in [4], 160 nM in [5] and 50 nM on Protease. The Stability entry in data set [6] was “Stable”.

Turning to `COC(=O)[C@@H](NC(=O)[C@H](CC(C)C)NC(=O)[C@@H](NC(=O)CCCOc1ccc2ccc(OCCCC(=O)N[C@H](C(=O)N[C@@H](CC(C)C)C(=O)N[C@H](C(=O)OC)C(C)C)C(C)C)cc2c1)C(C)C)C(C)C`, the inhibition entry in data set [2] was “Active”. Besides, at Protease, the Ki came out at 560 nM.

As for `CC(C)[C@H](NC(=O)NNC(=O)NNC(=O)CCCOc1ccc2ccc(OCCCC(=O)NNC(=O)NNC(=O)N[C@H](C(N)=O)C(C)C)cc2c1)C(N)=O`, the inhibition entry on Renin (Homo sapiens) and in the data set filed under Sus scrofa was “inactive” each time. Also, the Ki in data set [4] is 800 nM; in data set [5] it was 1600 nM; on Protease, 700 nM. Further, the concentration in solution in [7] (solubility) was 300 µg/mL (≈ 394 µM). Besides, the Stability entry in data set [6] is “Stable”.

`CNC(=O)NNC(=O)NNC(=O)CCCOc1ccc2ccc(OCCCC(=O)NNC(=O)NNC(=O)NC)cc2c1` returned an inhibition in [1] of 13%.

As to `CC(C)(C)NC(=O)[C@@H]1C[C@@H]2CCCC[C@@H]2CN1C[C@@H](O)[C@H](Cc1ccccc1)NC(=O)[C@H](CC(N)=O)NC(=O)c1ccc2ccccc2n1`, the inhibition entry in [2] was “inactive”.

Turning to `COC(=O)[C@@H](NC(=O)[C@H](CC(C)C)NC(=O)[C@@H](NC(=O)CCCOc1ccc2ccc(OCCCC(=O)N[C@H](C(=O)NNC(=O)[C@@H](NC(=O)OC(C)(C)C)C(C)C)C(C)C)cc2c1)C(C)C)C(C)C`, the inhibition result on Renin (Homo sapiens) and in the data set listed under Sus scrofa was “inactive” each time. Also, in data set [3], the half-life is 24 h. In addition, the inhibition result in data set [2] was “Active”. Moreover, the Ki is 100 nM in [4], 160 nM in [5] and 90 nM at Protease.

The record behind these values is ChEMBL document CHEMBL2163250, “Carbonylhydrazide-based molecular tongs inhibit wild-type and mutated HIV-1 protease dimerization” (J Med Chem, 2012).
